pIC50: −log10 of the molar value.
Assays:
Mus musculus [1] = assay: Analgesic activity of compound (1.98 nM) in mice after icv administration; type: functional
In short: (§1)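 Swiss mice (20–22 g) got icv injections of compound freshly dissolved in saline, in a constant 5 μL. Hind-paw lick latency on a 65 ± 1 °C hot plate was read 15 min after injection. Animals with control latency above 9 s were rejected. Values are mean ± SEM, with n per group.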

Mus musculus [2] = organism: Mus musculus; assay: Relative potency of compound verses morphine for analgesic activity in mice; type: functional
[3] = biological target: Delta-type opioid receptor (Mus musculus, UniProt P32300); assay: Inhibitory potency against delta Opioid receptor delta 1 in longitudinal muscle preparation of mouse vas deferens
Chain of Delta-type opioid receptor (P32300 whole entry): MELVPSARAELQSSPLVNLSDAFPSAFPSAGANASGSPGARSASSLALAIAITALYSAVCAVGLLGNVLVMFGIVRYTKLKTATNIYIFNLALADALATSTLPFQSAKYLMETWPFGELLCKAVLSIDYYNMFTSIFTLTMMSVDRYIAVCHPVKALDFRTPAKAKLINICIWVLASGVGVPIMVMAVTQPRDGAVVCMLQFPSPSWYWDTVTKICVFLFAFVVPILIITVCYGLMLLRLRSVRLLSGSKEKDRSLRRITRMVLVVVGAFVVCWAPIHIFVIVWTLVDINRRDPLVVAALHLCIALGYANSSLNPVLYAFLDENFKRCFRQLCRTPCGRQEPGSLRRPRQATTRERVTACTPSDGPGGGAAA

Mu-type opioid receptor = Mu-type opioid receptor (Cavia porcellus, UniProt P97266); assay: Inhibitory potency against Opioid receptor mu 1 in longitudinal muscle preparation of guinea pig ileum; type: tissue-based
Chain of Mu-type opioid receptor (P97266 whole entry): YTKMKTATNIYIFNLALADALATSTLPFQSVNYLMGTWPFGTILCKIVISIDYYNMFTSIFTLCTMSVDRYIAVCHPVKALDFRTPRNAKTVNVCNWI
In short: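 Guinea pig ileum was electrically stimulated to contract, and inhibition was measured at six concentrations per compound, with six to eight assays each. Methionine-enkephalin served as the internal standard in every assay. IC50 was obtained by regression analysis.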

[4] = Ratio of IC50 evaluated in GPI to MVD; type: functional
In short: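 IC50 values were determined on electrically stimulated guinea pig ileum and on mouse vas deferens. Each used six concentrations with six to eight assays each, methionine-enkephalin as internal standard, and regression analysis. The ratio is GPI IC50 over MVD IC50.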

Mus musculus [5] = assay: Analgesic activity of compound (1.45 nM) in mice after icv administration; type: functional; in short: as §1
Mus musculus [6] = assay: Analgesic activity of compound (1.46+diprenorphine) in mice after icv administration; type: functional
In short: (§2)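 Swiss mice (20–22 g) got naloxone 1 mg/kg sc or diprenorphine 0.5 mg/kg sc 15 min before icv compound, given in saline in a constant 5 μL. Hind-paw lick latency on a 65 ± 1 °C hot plate was read 15 min after icv injection. Mice with control latency over 9 s were excluded. Values are mean ± SEM, with n.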

Mus musculus [7] = assay: Analgesic activity of compound (1.46+naloxone) in mice after icv administration; type: functional; in short: as §2
Mus musculus [8] = assay: Analgesic activity of compound (1.46 nM) in mice after icv administration; type: functional; in short: as §1
Mus musculus [9] = assay: Analgesic activity of compound (1.48 nM) in mice after icv administration; type: functional; in short: as §1
Mus musculus [10] = assay: Analgesic activity of compound (2.66 nM) in mice after icv administration; type: functional; in short: as §1

| Compound | Relative potency (Mus musculus [2]) | pIC50 [3] | pIC50 (Mu-type opioid receptor) | Ratio [4] | further results |
| --- | --- | --- | --- | --- | --- |
| CC(C)CC(C)NC(=O)CNC(=O)[C@H](C)NC(=O)[C@@H](N)Cc1ccc(O)cc1 (stereo not given in full) | 1 | 5.91 | 6.74 | 0.15 | Hind-paw lick latency time (Mus musculus [1]): 25 s |
| CC(C)C[C@@H](NC(=O)[C@H](Cc1ccccc1)NC(=O)CNC(=O)[C@@H](C)NC(=O)[C@@H](N)Cc1ccc(O)cc1)C(=O)O [DADLE] | – | – | 7.32 | – | – |
| H-YAGFMT-OH | 2 | 8.96 | 6.62 | 220 | Hind-paw lick latency time (Mus musculus [5]): 29.3 s |
| CC(C)C[C@H](NC(=O)[C@H](Cc1ccccc1)NC(=O)CNC(=O)[C@H](CO)NC(=O)[C@@H](N)Cc1ccc(O)cc1)C(=O)N[C@H](C(=O)O)[C@@H](C)O | – | – | 6.44 | – | Hind-paw lick latency time (Mus musculus [6]): 6.6 s; Hind-paw lick latency time (Mus musculus [7]): 10.5 s; Hind-paw lick latency time (Mus musculus [8]): 32.6 s |
| H-YMGFP-NH2 | 25 | 7.64 | 7.66 | 0.95 | – |
| CSCC[C@H](NC(=O)[C@H](Cc1ccccc1)NC(=O)CNC(=O)CNC(=O)[C@@H](N)Cc1ccc(O)cc1)C(=O)O | – | – | 6.70 | – | – |
| C[C@H](NC(=O)[C@@H](N)Cc1ccc(O)cc1)C(=O)NCC(=O)N(C)[C@@H](Cc1ccccc1)C(=O)N[C@@H](CC[S+](C)[O-])C(=O)O (stereo not given in full) | >100 | 7.80 | 8.14 | 0.46 | – |
| H-YGGFMT-OH | >0.1 | 8.21 | 6.42 | 62 | Hind-paw lick latency time (Mus musculus [9]): 6.5 s |
| CN1CC[C@]23c4c5ccc(O)c4O[C@H]2[C@@H](O)C=C[C@H]3[C@H]1C5 [MORPHINE] | – | – | – | – | Hind-paw lick latency time (Mus musculus [10]): 25.2 s |
